# Measurements taken from ChEMBL document CHEMBL1122934, “Angiotensin-converting enzyme inhibitors. New orally active antihypertensive (mercaptoalkanoyl)- and [(acylthio)alkanoyl]glycine derivatives” (J Med Chem, 1985).
# Columns and labels:
# [1] = biological target: T1, Angiotensin-converting enzyme (Rattus norvegicus) (UniProt P47820); experiment: Peroral dose required to inhibit angiotensin I induced vasopressor response in normotensive conscious rats; type: functional
# T1 sequence (whole entry): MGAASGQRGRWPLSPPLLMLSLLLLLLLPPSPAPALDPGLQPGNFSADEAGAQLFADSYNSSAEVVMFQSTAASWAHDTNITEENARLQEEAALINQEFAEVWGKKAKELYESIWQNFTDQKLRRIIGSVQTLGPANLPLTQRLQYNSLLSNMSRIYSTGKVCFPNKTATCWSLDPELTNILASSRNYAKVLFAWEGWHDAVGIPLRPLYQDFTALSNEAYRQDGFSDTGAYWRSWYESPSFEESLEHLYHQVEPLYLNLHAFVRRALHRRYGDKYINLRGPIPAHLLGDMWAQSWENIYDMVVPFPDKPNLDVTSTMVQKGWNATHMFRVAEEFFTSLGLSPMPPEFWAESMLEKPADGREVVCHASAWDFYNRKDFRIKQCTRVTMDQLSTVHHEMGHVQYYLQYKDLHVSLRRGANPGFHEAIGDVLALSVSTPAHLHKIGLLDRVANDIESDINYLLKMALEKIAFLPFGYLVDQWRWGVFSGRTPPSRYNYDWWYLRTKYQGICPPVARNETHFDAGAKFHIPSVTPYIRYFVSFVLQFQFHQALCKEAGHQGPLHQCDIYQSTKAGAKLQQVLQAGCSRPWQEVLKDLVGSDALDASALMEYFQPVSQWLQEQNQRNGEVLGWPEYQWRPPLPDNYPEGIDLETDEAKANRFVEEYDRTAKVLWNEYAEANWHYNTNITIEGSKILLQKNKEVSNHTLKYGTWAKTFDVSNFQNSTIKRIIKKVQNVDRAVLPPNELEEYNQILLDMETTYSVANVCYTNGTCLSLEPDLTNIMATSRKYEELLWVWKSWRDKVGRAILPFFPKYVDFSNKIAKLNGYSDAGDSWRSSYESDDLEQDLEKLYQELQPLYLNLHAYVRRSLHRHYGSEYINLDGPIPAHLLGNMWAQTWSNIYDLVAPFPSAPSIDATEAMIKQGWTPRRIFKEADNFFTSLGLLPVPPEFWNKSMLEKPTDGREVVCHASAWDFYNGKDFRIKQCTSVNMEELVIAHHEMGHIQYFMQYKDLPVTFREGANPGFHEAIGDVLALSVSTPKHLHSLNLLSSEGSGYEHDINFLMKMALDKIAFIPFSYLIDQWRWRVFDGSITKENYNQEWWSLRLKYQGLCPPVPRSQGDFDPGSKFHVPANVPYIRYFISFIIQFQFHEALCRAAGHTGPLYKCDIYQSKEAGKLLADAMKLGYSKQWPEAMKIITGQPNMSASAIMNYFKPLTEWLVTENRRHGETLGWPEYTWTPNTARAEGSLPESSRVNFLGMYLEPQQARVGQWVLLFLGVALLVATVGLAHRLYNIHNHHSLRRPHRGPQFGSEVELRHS
# Outline: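 Male normotensive rats with aortic and vena caval catheters, used ≥6 days later while restrained; angiotensins I and II 0.25 μg/kg iv every 10 min. One oral inhibitor dose in 0.5% gum tragacanth suspension; angiotensin I repeated every 10 min for ≥2 h. Maximum inhibition as % of initial response; ID50 from dose-response plot.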
# [2] = biological target: T2, Angiotensin-converting enzyme (Oryctolagus cuniculus, UniProt P12822); experiment: In vitro inhibitory activity against rabbit lung Angiotensin I converting enzyme at pH 8.3
# T2 sequence (P12822 whole entry): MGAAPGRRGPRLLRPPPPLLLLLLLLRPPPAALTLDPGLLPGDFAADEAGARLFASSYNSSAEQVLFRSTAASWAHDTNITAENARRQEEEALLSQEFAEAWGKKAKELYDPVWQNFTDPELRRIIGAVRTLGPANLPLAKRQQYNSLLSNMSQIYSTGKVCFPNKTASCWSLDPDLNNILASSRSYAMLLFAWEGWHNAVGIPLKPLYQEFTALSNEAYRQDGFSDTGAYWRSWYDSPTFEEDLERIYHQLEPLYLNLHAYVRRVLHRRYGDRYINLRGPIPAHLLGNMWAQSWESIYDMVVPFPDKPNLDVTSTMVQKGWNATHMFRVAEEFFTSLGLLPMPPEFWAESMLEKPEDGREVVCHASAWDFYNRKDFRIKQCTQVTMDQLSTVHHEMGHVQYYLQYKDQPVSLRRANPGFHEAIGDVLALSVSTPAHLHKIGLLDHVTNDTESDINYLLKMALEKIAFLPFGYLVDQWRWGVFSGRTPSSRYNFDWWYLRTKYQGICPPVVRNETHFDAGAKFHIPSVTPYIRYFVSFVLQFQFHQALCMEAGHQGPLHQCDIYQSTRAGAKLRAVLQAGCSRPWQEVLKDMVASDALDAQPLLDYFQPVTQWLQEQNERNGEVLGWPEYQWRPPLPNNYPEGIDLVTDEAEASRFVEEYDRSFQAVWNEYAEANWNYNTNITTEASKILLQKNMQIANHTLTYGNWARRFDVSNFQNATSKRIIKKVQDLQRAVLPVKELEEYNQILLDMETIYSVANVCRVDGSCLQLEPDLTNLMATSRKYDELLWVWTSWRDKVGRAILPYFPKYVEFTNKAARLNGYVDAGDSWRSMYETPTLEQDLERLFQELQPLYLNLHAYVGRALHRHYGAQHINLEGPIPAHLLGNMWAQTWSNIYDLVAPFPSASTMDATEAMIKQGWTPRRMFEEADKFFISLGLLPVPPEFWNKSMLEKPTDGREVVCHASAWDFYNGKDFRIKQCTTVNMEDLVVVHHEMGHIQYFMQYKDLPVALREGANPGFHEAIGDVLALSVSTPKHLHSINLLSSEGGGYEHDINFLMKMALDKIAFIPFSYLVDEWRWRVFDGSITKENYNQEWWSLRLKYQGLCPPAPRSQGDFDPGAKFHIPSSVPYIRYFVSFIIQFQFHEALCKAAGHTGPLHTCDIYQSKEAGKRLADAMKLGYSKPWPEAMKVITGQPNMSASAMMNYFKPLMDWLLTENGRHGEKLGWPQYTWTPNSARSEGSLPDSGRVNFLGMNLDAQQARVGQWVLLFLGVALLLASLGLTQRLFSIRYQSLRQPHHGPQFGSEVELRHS
# [3] = test system: Canis familiaris; experiment: Peroral dose required to inhibit angiotensin I induced vasopressor response in normotensive conscious dogs; type: functional; conditions: Canis lupus familiaris, po; read-out: ID50 (the source's name)
# Outline: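 Six conscious normotensive dogs; pressor response to angiotensin I 0.25 μg/kg iv. Inhibitor given orally at 0.01–1 mg/kg, vehicle 0.3 M KH₂PO₄ buffer, weekly intervals in a three-way crossover with vehicle control.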
Compound,ID50 [1] [mg/kg],IC50 [2] [nM],ED50 [3] [mg/kg]
COc1cccc(N(CC(=O)O)C(=O)C(C)CSC(C)=O)c1 (centres undefined),–,110,–
CC(=O)SCC(C)C(=O)N(CC(=O)O)c1cccc(F)c1 (centres undefined),–,51,–
CC(=O)SCC(C)C(=O)N(CC(=O)O)CC1CCCO1 (centres undefined),–,1900,–
CC(CS)C(=O)N(CC(=O)O)C[C@H]1CC2CC(C1C)C2(C)C (some centres undefined),–,160,–
CC(=O)SCC(C)C(=O)N(CC(=O)O)c1ccc2c(c1)CCC2 (centres undefined),1.5,48,–
CC(=O)SCC(C)C(=O)N(CC(=O)O)CC1CC2CC(C1C)C2(C)C (centres undefined),–,85,–
C#CCN(CC(=O)O)C(=O)C(C)CSC(C)=O (centres undefined),–,4500,–
CC(=O)SCC(C)C(=O)N(CC(=O)O)C(C)C (centres undefined),–,5900,–
C[C@@H](CSC(=O)C(C)(C)C)C(=O)N(CC(=O)O)C1CCCC1,25,> 100000,–
CCCCc1ccc(N(CC(=O)O)C(=O)C(C)CSC(C)=O)cc1 (centres undefined),–,64,–
CC(S)C(=O)NCC(=O)O (centres undefined) [TIOPRONIN],–,1900,–
CC(=O)SCC(C)C(=O)N(CC(=O)O)C1CCC2CC1C2(C)C (centres undefined),–,45,–
CCN1CCCC1CN(CC(=O)O)C(=O)C(C)CS (centres undefined),–,640,–
CC(CS)C(=O)N(C1CC1)C(C)C(=O)O (centres undefined),–,79,–
CC(=O)SCC(C)C(=O)N(CC(=O)O)Cc1ccco1 (centres undefined),–,700,–
CCOC(=O)[C@H](CCc1ccccc1)N[C@@H](C)C(=O)N1CCC[C@H]1C(=O)O,0.08,–,0.1
CC(=O)SCC(C)C(=O)N(CC(=O)O)C1CCCCCC1 (centres undefined),0.06,–,–
C[C@H](CSC(=O)C(C)(C)C)C(=O)N(CC(=O)O)C1CCCC1 [PIVOPRIL],0.058,3600,0.17
CC(=O)SCC(C)C(=O)N(CC(=O)O)C1CCS(=O)(=O)C1 (centres undefined),–,280,–
CC(CS)C(=O)NCC(=O)O (centres undefined),–,210,–

Compound,ID50 [1] [mg/kg],IC50 [2] [nM],ED50 [3] [mg/kg]
CC(=O)SCC(C)C(=O)N(CC(=O)O)C1CC2CCC1C2 (stereo in doubt; 30) [listing 1 of 2 here],0.06,–,–
CC(=O)SCC(C)C(=O)N(CC(=O)O)c1cccc(C)c1 (centres undefined),0.15,75,–
CC(=O)SCC(C)C(=O)N(CC(=O)O)c1cc(C)cc(C)c1 (centres undefined),–,44,–
CSc1cccc(N(CC(=O)O)C(=O)C(C)CSC(C)=O)c1 (centres undefined),–,75,–
CSCCCN(CC(=O)O)C(=O)C(C)CSC(C)=O (centres undefined),1.5,900,–
CC(=O)SCC(C)C(=O)N(CC(=O)O)C1CC2CCC1C2 (stereo in doubt; 31),–,52,–
CC(=O)SCC(C)C(=O)N(CC(=O)O)c1ccc(F)cc1 (centres undefined),–,600,–
CC(=O)SCC(C)C(=O)N(CC(=O)O)c1ccc(C(C)C)cc1 (centres undefined),–,60,–
CC(=O)SCC(C)C(=O)N(CC(=O)O)c1ccc(C)cc1 (centres undefined),0.15,130,–
CC(=O)SCC(C)C(=O)N(C1CC1)C(C)C(=O)O (centres undefined),–,220,–
CC(=O)SCC(C)C(=O)N(CC(=O)O)C[C@H]1CC2CC(C1C)C2(C)C (some centres undefined),–,140,–
CC(CS)C(=O)N(CC(=O)O)CC1CC2CC(C1C)C2(C)C (centres undefined),–,440,–
CC(=O)SCC(C)C(=O)N(CC(=O)O)C1CC2CCC1C2 (stereo in doubt; 30) [listing 2 of 2 here],–,20,–
CC(=O)SCC(C)C(=O)N(CC(=O)O)C1CCCCC1 (centres undefined),–,270,–
CC(=O)SCC(C)C(=O)N(CC(=O)O)C1CCCC1 (centres undefined),0.15,82,–
C[C@H](CS)C(=O)N1CCC[C@H]1C(=O)O [CAPTOPRIL],–,–,0.057
CC(=O)SCC(C)C(=O)N(CC(=O)O)Cc1cccs1 (centres undefined),–,750,–
CC(CSC(=O)CC(C)(C)C)C(=O)N(CC(=O)O)C1CCCC1 (centres undefined),1.2,15000,–
CC(CSC(=O)C(C)(C)C)C(=O)N(CC(=O)O)C1CCCC1 (centres undefined),0.15,3700,–

# The next lines start with results.
ID50 [1] [mg/kg],IC50 [2] [nM],Compound,ED50 [3] [mg/kg]
0.2,540,CC(=O)SCC(C)C(=O)N(CC(=O)O)C1CC1 (centres undefined),–
–,130,CC(CS)C(=O)N(CC(=O)O)CC1CCCO1 (centres undefined),–
0.3,30,CC(CS)C(=O)N(CC(=O)O)C1CC1 (centres undefined),–
–,220,CC(=O)SCC(C)C(=O)N(CC(=O)O)C1CCC1 (centres undefined),–
–,270,C#CCN(CC(=O)O)C(=O)C(C)CS (centres undefined),–
–,130,CC(CS)C(=O)N(C)CC(=O)O (centres undefined),–
–,72,CC(CS)C(=O)N(CC(=O)O)C(C)C (centres undefined),–
–,280,CC(CS)C(=O)N(CC(=O)O)C1CCS(=O)(=O)C1 (centres undefined),–
0.1,32,CC(CS)C(=O)N(CC(=O)O)C1CC2CCC1C2 (centres undefined),–
–,5,Cc1ccc(N(CC(=O)O)C(=O)C(C)CS)cc1 (centres undefined),–
–,340,CC(=O)SCC(C)C(=O)N(CC(=O)O)C1Cc2ccccc2C1 (centres undefined),–
–,550,CC(=O)SCC(C)C(=O)N(CC(=O)O)c1ccccc1C (centres undefined),–
–,44,Cc1cc(C)cc(N(CC(=O)O)C(=O)C(C)CS)c1 (centres undefined),–
0.15,–,CC(CS)C(=O)N(CC(=O)O)C1CCCC1 (centres undefined),–
0.15,–,CC(CS)C(=O)N(CC(=O)O)C1Cc2ccccc2C1 (centres undefined),–
0.2,300,CC(=O)SCC(C)C(=O)N(CC(=O)O)c1ccccc1 (centres undefined),–
–,75,CCN(CC(=O)O)C(=O)C(C)CS (centres undefined),–
0.05,–,CC(CS)C(=O)N(CC(=O)O)C1CCCCCC1 (centres undefined),–
0.1,–,CC(CS)C(=O)N(CC(=O)O)C1CCCCC1 (centres undefined),–
–,120,Cc1ccccc1N(CC(=O)O)C(=O)C(C)CS (centres undefined),–
–,19,Cc1cccc(N(CC(=O)O)C(=O)C(C)CS)c1 (centres undefined),–
–,55,CC(CS)C(=O)N(CC(=O)O)Cc1cccs1 (centres undefined),–
0.3,18,CC(CS)C(=O)N(CC(=O)O)C1CCC1 (centres undefined),–
–,170,CC(CS)C(=O)N(CC(=O)O)Cc1ccco1 (centres undefined),–
